From ChEMBL document CHEMBL1142089, “High-level telithromycin resistance in a clinical isolate of Streptococcus pneumoniae” (2007) come the findings set out here.

Usually MIC stands for the least concentration at which growth counts as inhibited. Low values mean a more susceptible organism, high ones a less susceptible organism.

Type in all cases: functional
The subject of assay [1] is Streptococcus pneumoniae. The assay is described as follows: Antimicrobial activity against Streptococcus pneumoniae PC13 isolate with erm(B) mutation. The procedure, abridged: (§1)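 MIC by agar dilution per CLSI guidelines, also by Etest. Pneumococci grown at 37°C in 5% CO2 on Mueller-Hinton agar with 5% horse blood. Interpreted with CLSI breakpoints; for telithromycin ≤1 μg/ml susceptible, 2 μg/ml intermediate, ≥4 μg/ml resistant.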

Assay [2] deals with Streptococcus pneumoniae. The assay is described as follows: Antimicrobial activity against Streptococcus pneumoniae PC13 isolate with L4 69GTG71 to TPS mutation. In a few lines:
as §1

Assay [3] relates to Streptococcus pneumoniae. The experiment in a line: Antimicrobial activity against Streptococcus pneumoniae R6 transformants. In a few lines: as §1
The test system of assay [4] is Streptococcus pneumoniae. The experiment in a line: Antimicrobial activity against Streptococcus pneumoniae R6 with L4 69GTG71 to TPS mutation. The procedure, abridged:
as §1

Assay [5] deals with Streptococcus pneumoniae. The assay is described as follows: Antimicrobial activity against Streptococcus pneumoniae PC13 transformants. In a few lines: as §1
The test system of assay [6] is Streptococcus pneumoniae. The assay is described as follows: Antimicrobial activity against Streptococcus pneumoniae PC13 isolate with L4 mutation. In a few lines:
as §1

Assay [7] deals with Streptococcus pneumoniae. The assay is described as follows: Antimicrobial activity against Streptococcus pneumoniae R6 with L4 mutation. The procedure, abridged:
as §1

Assay [8] deals with Streptococcus pneumoniae. The experiment in a line: Antimicrobial activity against Streptococcus pneumoniae BSF-11524 isolate with erm(B) and L4 mutation. In a few lines:
as §1

Values after ≈ are worked out from the molar mass of the structure shown.

With `CC[C@H]1OC(=O)[C@H](C)[C@@H](O[C@H]2C[C@@](C)(OC)[C@@H](O)[C@H](C)O2)[C@H](C)[C@@H](O[C@@H]2O[C@H](C)C[C@H](N(C)C)[C@H]2O)[C@](C)(O)C[C@@H](C)CN(C)[C@H](C)[C@@H](O)[C@]1(C)O` [AZITHROMYCIN], the MIC with Streptococcus pneumoniae [1] is above 256 µg/mL; in the assay on Streptococcus pneumoniae [2] it was above 256 µg/mL; against Streptococcus pneumoniae [3] it was 0.25 µg/mL (≈ 0.334 µM); against Streptococcus pneumoniae [4], above 256 µg/mL; in the assay on Streptococcus pneumoniae [5] it was above 256 µg/mL; against Streptococcus pneumoniae [6], above 256 µg/mL. Moreover, the minimal inhibitory concentration (MIC) with Streptococcus pneumoniae [7] and with Streptococcus pneumoniae [8] was above 256 µg/mL in each case.

`O=C(N[C@H](CO)[C@H](O)c1ccc([N+](=O)[O-])cc1)C(Cl)Cl` [CHLORAMPHENICOL]: the MIC with Streptococcus pneumoniae [1] worked out at 12 µg/mL (≈ 37.1 µM); against Streptococcus pneumoniae [2] it was 12 µg/mL (≈ 37.1 µM); against Streptococcus pneumoniae [3], 1.5 µg/mL (≈ 4.64 µM); against Streptococcus pneumoniae [4] it was 2 µg/mL (≈ 6.19 µM); in the assay with Streptococcus pneumoniae [5], 12 µg/mL (≈ 37.1 µM); with Streptococcus pneumoniae [6], 12 µg/mL (≈ 37.1 µM). Also, the minimum inhibitory concentration (MIC) in the assay on Streptococcus pneumoniae [7] and with Streptococcus pneumoniae [8] was 2 µg/mL (≈ 6.19 µM) throughout.

Take `CC[C@H]1OC(=O)[C@H](C)[C@@H](O[C@H]2C[C@@](C)(OC)[C@@H](O)[C@H](C)O2)[C@H](C)[C@@H](O[C@@H]2O[C@H](C)C[C@H](N(C)C)[C@H]2O)[C@](C)(OC)C[C@@H](C)C(=O)[C@H](C)[C@@H](O)[C@]1(C)O` [CLARITHROMYCIN]: the minimal inhibitory concentration (MIC) in the assay with Streptococcus pneumoniae [1] is above 256 µg/mL; in the assay on Streptococcus pneumoniae [2] it was above 256 µg/mL; in the assay with Streptococcus pneumoniae [3], 0.06 µg/mL (≈ 0.0802 µM); against Streptococcus pneumoniae [4], 24 µg/mL (≈ 32.1 µM); with Streptococcus pneumoniae [5], above 256 µg/mL; in the assay on Streptococcus pneumoniae [6] it was above 256 µg/mL. Besides, the MIC with Streptococcus pneumoniae [7] is 24 µg/mL (≈ 32.1 µM); in the assay with Streptococcus pneumoniae [8], above 256 µg/mL.

In the case of `CCC[C@@H]1C[C@@H](C(=O)N[C@@H]([C@H]2O[C@H](SC)[C@H](O)[C@@H](O)[C@H]2O)[C@H](C)Cl)N(C)C1` [CLINDAMYCIN], the MIC in the assay on Streptococcus pneumoniae [1] is above 256 µg/mL; with Streptococcus pneumoniae [2] it was above 256 µg/mL; against Streptococcus pneumoniae [3] it was 0.06 µg/mL (≈ 0.141 µM); in the assay with Streptococcus pneumoniae [4] it was 0.094 µg/mL (≈ 0.221 µM); in the assay with Streptococcus pneumoniae [5] it was above 256 µg/mL; against Streptococcus pneumoniae [6], above 256 µg/mL. Also, the minimum inhibitory concentration (MIC) with Streptococcus pneumoniae [7] is 0.125 µg/mL (≈ 0.294 µM); in the assay with Streptococcus pneumoniae [8], above 256 µg/mL.

As for `CC[C@H]1OC(=O)[C@H](C)[C@@H](O[C@H]2C[C@@](C)(OC)[C@@H](O)[C@H](C)O2)[C@H](C)[C@@H](O[C@@H]2O[C@H](C)C[C@H](N(C)C)[C@H]2O)[C@](C)(O)C[C@@H](C)C(=O)[C@H](C)[C@@H](O)[C@]1(C)O` [ERYTHROMYCIN], the minimum inhibitory concentration (MIC) in the assay on Streptococcus pneumoniae [1] was above 256 µg/mL; against Streptococcus pneumoniae [2], above 256 µg/mL; against Streptococcus pneumoniae [3], 0.094 µg/mL (≈ 0.128 µM); against Streptococcus pneumoniae [4], above 256 µg/mL; with Streptococcus pneumoniae [5] it was above 256 µg/mL; in the assay on Streptococcus pneumoniae [6], above 256 µg/mL. Besides, the MIC in the assay on Streptococcus pneumoniae [7] and in the assay on Streptococcus pneumoniae [8] was above 256 µg/mL in each case.

Take `CC[C@H]1OC(=O)[C@H](C)C(=O)[C@H](C)[C@@H](O[C@@H]2O[C@H](C)C[C@H](N(C)C)[C@H]2O)[C@](C)(OC)C[C@@H](C)C(=O)[C@H](C)[C@H]2N(CCCCn3cnc(-c4cccnc4)c3)C(=O)O[C@]12C` [TELITHROMYCIN]: the MIC with Streptococcus pneumoniae [1] is 1 µg/mL (≈ 1.23 µM); against Streptococcus pneumoniae [2], above 256 µg/mL; in the assay with Streptococcus pneumoniae [3] it was 0.015 µg/mL (≈ 0.0185 µM); against Streptococcus pneumoniae [4], 0.12 µg/mL (≈ 0.148 µM); against Streptococcus pneumoniae [5], 0.06 µg/mL (≈ 0.0739 µM); with Streptococcus pneumoniae [6] it was above 256 µg/mL. For the same compound, the MIC is 0.12 µg/mL (≈ 0.148 µM) against Streptococcus pneumoniae [7] and above 256 µg/mL against Streptococcus pneumoniae [8].

`CN(C)[C@@H]1C(O)=C(C(N)=O)C(=O)[C@@]2(O)C(O)=C3C(=O)c4c(O)cccc4[C@@](C)(O)[C@H]3C[C@@H]12` [TETRACYCLINE]: the MIC with Streptococcus pneumoniae [1] was 8 µg/mL (≈ 18 µM); against Streptococcus pneumoniae [2], 8 µg/mL (≈ 18 µM); against Streptococcus pneumoniae [3], 0.094 µg/mL (≈ 0.212 µM); in the assay with Streptococcus pneumoniae [4], 0.06 µg/mL (≈ 0.135 µM); against Streptococcus pneumoniae [5], 12 µg/mL (≈ 27 µM); against Streptococcus pneumoniae [6], 12 µg/mL (≈ 27 µM). Further, the MIC came to 0.094 µg/mL (≈ 0.212 µM) with Streptococcus pneumoniae [7] and 12 µg/mL (≈ 27 µM) in the assay with Streptococcus pneumoniae [8].
